Reference: ChEMBL document CHEMBL1154578, “Aminosterols from the dogfish shark Squalus acanthias” (2000)
In brackets after ≈: the same amount, converted by molar mass.

Tests used:
Assay type in all cases: functional
[1] = test system: Pseudomonas aeruginosa; assay: Antimicrobial activity against Pseudomonas aeruginosa ATCC 27853
Summary of the method: (§1)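 Broth microdilution MIC: log-phase microbes at (0.9-1.1) × 10⁵ cfu/mL in 0.5× trypticase soy broth, exposed to increasing amounts of aminosterol in microtiter plates, incubated at 37 °C for 18-24 h. Aminosterol starting solutions at 2 mg/mL in 250 mM sodium acetate, pH 6.6.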

[2] = test system: Staphylococcus aureus; assay: Antimicrobial activity against Staphylococcus aureus ATCC 29218; conditions: ATCC 29213, in the assay text read “ATCC 29213” for “ATCC 29218”; summary of the method: as §1
[3] = test system: Candida albicans; assay: Antimicrobial activity against Candida albicans ATCC 90028; summary of the method: as §1
[4] = test system: Escherichia coli; assay: Antimicrobial activity against Escherichia coli ATCC 25922; summary of the method: as §1

MIC [1] [µg/mL] | MIC [2] [µg/mL] | MIC [3] [µg/mL] | MIC [4] [µg/mL] | Compound
16 (≈ 29.4 µM) | 2 (≈ 3.68 µM) | 2 (≈ 3.68 µM) | 16 (≈ 29.4 µM) | C=C(C)C(=O)CC[C@@H](C)[C@H]1CC[C@H]2[C@@H]3[C@H](O)C[C@H]4C[C@@H](NCCCNCCCCN)CC[C@]4(C)[C@H]3CC[C@]12C
32 (≈ 49.7 µM) | 4 (≈ 6.21 µM) | 16 (≈ 24.8 µM) | 128 (≈ 199 µM) | CC(COS(=O)(=O)O)[C@H](O)CC[C@@H](C)[C@H]1CC[C@H]2[C@@H]3[C@H](O)C[C@H]4C[C@@H](NCCCNCCCCN)CC[C@]4(C)[C@H]3CC[C@]12C (some centres not stated)
16 (≈ 25.5 µM) | 1 (≈ 1.59 µM) | 16 (≈ 25.5 µM) | 4 (≈ 6.37 µM) | CC(C)[C@@H](CC[C@@H](C)[C@H]1CC[C@H]2[C@@H]3[C@H](O)C[C@H]4C[C@@H](NCCCNCCCCN)CC[C@]4(C)[C@H]3CC[C@]12C)OS(=O)(=O)O [SQUALAMINE]
128 (≈ 199 µM) | 8 (≈ 12.5 µM) | 32 (≈ 49.8 µM) | 128 (≈ 199 µM) | CC(COS(=O)(=O)O)C(=O)CC[C@@H](C)[C@H]1CC[C@H]2[C@@H]3[C@H](O)C[C@H]4C[C@@H](NCCCNCCCCN)CC[C@]4(C)[C@H]3CC[C@]12C (some centres not stated)

More lines, now with the values behind:

Compound | MIC [1] [µg/mL] | MIC [2] [µg/mL] | MIC [3] [µg/mL] | MIC [4] [µg/mL]
CC(C)[C@@H](CC[C@@H](C)[C@H]1CC[C@H]2[C@@H]3[C@H](O)C[C@H]4C[C@@H](NCCCNCCCCN)CC[C@]4(C)[C@H]3C[C@H](O)[C@]12C)OS(=O)(=O)O | 16 (≈ 24.8 µM) | 8 (≈ 12.4 µM) | 32 (≈ 49.7 µM) | 16 (≈ 24.8 µM)
CC(C)[C@@H](CC[C@@H](C)[C@H]1CC[C@H]2[C@@H]3[C@H](O)C[C@H]4C[C@@H](NCCCNCCCCNCCCN)CC[C@]4(C)[C@H]3CC[C@]12C)OS(=O)(=O)O [TRODUSQUEMINE] | 4 (≈ 5.84 µM) | 1 (≈ 1.46 µM) | 4 (≈ 5.84 µM) | 1 (≈ 1.46 µM)
CC(C)[C@](CO)(CC[C@@H](C)[C@H]1CC[C@H]2[C@@H]3[C@H](O)C[C@H]4C[C@@H](NCCCNCCCCN)CC[C@]4(C)[C@H]3CC[C@]12C)OS(=O)(=O)O | 16 (≈ 24.3 µM) | 2 (≈ 3.04 µM) | 32 (≈ 48.6 µM) | 8 (≈ 12.2 µM)
CC(CSCC(N)C(=O)O)C(=O)CC[C@@H](C)[C@H]1CC[C@H]2[C@@H]3[C@H](O)C[C@H]4C[C@@H](NCCCNCCCCN)CC[C@]4(C)[C@H]3CC[C@]12C (some centres not stated) | 256 (≈ 385 µM) | 8 (≈ 12 µM) | 128 (≈ 192 µM) | 256 (≈ 385 µM)
